In ChEMBL document CHEMBL4145598, “Discovery and Development of 8-Substituted Cycloberberine Derivatives as Novel Antibacterial Agents against MRSA” (ACS Med Chem Lett, 2018):

Key:
Type in all cases: functional
Staphylococcus aureus [1] = assay: Antimicrobial activity against methicillin-resistant Staphylococcus aureus isolate 12-16 after 18 hrs by agar dilution assay; conditions: isolate 12-16, 18 h
Summary of the method: (§1)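 Drug-resistant S. aureus (MRSA/VISA) panel. It includes ATCC reference strains and clinical isolates from patients in Chinese hospitals. MIC was determined by standard methods and reported in μg/mL, with levofloxacin as the reference drug.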

Staphylococcus aureus [2] = assay: Antimicrobial activity against methicillin-resistant Staphylococcus aureus ATCC-BAA-1708 after 18 hrs by agar dilution assay; conditions: ATCC-BAA-1708, 18 h; summary of the method: as §1
Staphylococcus hominis = assay: Antimicrobial activity against Staphylococcus hominis ATCC 35982 after 18 hrs by agar dilution assay; conditions: ATCC 35982, 18 h
Staphylococcus aureus [3] = assay: Antimicrobial activity against methicillin-sensitive Staphylococcus aureus isolate 13-20 after 18 hrs by agar dilution assay; conditions: isolate 13-20, 18 h
[4] = test system: Staphylococcus saprophyticus; assay: Antimicrobial activity against Staphylococcus saprophyticus ATCC 15305 after 18 hrs by agar dilution assay; conditions: ATCC 15305, 18 h
Staphylococcus aureus [5] = assay: Antimicrobial activity against methicillin-sensitive Staphylococcus aureus isolate 13-21 after 18 hrs by agar dilution assay; conditions: isolate 13-21, 18 h
Staphylococcus aureus [6] = assay: Antimicrobial activity against methicillin-resistant Staphylococcus aureus isolate 13-18 after 18 hrs by agar dilution assay; conditions: isolate 13-18, 18 h; summary of the method: as §1
Staphylococcus aureus [7] = assay: Antimicrobial activity against methicillin-resistant Staphylococcus aureus isolate 12-8 after 18 hrs by agar dilution assay; conditions: isolate 12-8, 18 h; summary of the method: as §1
Staphylococcus aureus [8] = assay: Antimicrobial activity against methicillin-resistant Staphylococcus aureus ATCC 33591 after 18 hrs by agar dilution assay; conditions: ATCC 33591, 18 h; summary of the method: as §1
Staphylococcus aureus [9] = assay: Antimicrobial activity against vancomycin-intermediate Staphylococcus aureus ATCC 700699 after 18 hrs by agar dilution assay; conditions: ATCC 700699, 18 h
Summary of the method: (§2)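 MICs in μg/mL against drug-resistant S. aureus (MRSA/VISA) by standard methods, with levofloxacin as the reference drug. ATCC strains were used.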

Staphylococcus aureus [10] = assay: Antimicrobial activity against methicillin-sensitive Staphylococcus aureus isolate 13-19 after 18 hrs by agar dilution assay; conditions: isolate 13-19, 18 h
Staphylococcus aureus [11] = assay: Antimicrobial activity against methicillin-sensitive Staphylococcus aureus isolate 13-17 after 18 hrs by agar dilution assay; conditions: isolate 13-17, 18 h
Staphylococcus aureus [12] = assay: Antimicrobial activity against methicillin-sensitive Staphylococcus aureus ATCC 29213 after 18 hrs by agar dilution assay; conditions: ATCC 29213, 18 h
Staphylococcus aureus [13] = assay: Antimicrobial activity against methicillin-resistant Staphylococcus aureus isolate 13-23 after 18 hrs by agar dilution assay; conditions: isolate 13-23, 18 h; summary of the method: as §1
Staphylococcus aureus [14] = assay: Antimicrobial activity against vancomycin-intermediate Staphylococcus aureus ATCC 700698 after 18 hrs by agar dilution assay; conditions: ATCC 700698, 18 h; summary of the method: as §2
[15] = test system: Staphylococcus epidermidis; assay: Antimicrobial activity against methicillin-sensitive Staphylococcus epidermidis ATCC 12228 after 18 hrs by agar dilution assay; conditions: ATCC 12228, 18 h
Staphylococcus aureus [16] = assay: Antimicrobial activity against methicillin-resistant Staphylococcus aureus isolate 12-13 after 18 hrs by agar dilution assay; conditions: isolate 12-13, 18 h; summary of the method: as §1
Staphylococcus aureus [17] = assay: Antimicrobial activity against methicillin-sensitive Staphylococcus aureus isolate 15 after 18 hrs by agar dilution assay; conditions: isolate 15, 18 h
[18] = test system: Staphylococcus epidermidis; assay: Antimicrobial activity against methicillin-sensitive Staphylococcus epidermidis isolate 13-1 after 18 hrs by agar dilution assay; conditions: isolate 13-1, 18 h
Staphylococcus aureus [19] = assay: Antimicrobial activity against methicillin-resistant Staphylococcus aureus isolate 12-3 after 18 hrs by agar dilution assay; conditions: isolate 12-3, 18 h; summary of the method: as §1

Row | Structure (SMILES) | MIC (Staphylococcus aureus [1]) | MIC (Staphylococcus aureus [2]) | MIC (Staphylococcus hominis) | MIC (Staphylococcus aureus [3]) | MIC [4] | MIC (Staphylococcus aureus [5]) | MIC (Staphylococcus aureus [6]) | MIC (Staphylococcus aureus [7]) | MIC (Staphylococcus aureus [8]) | MIC (Staphylococcus aureus [9]) | MIC (Staphylococcus aureus [10]) | MIC (Staphylococcus aureus [11]) | MIC (Staphylococcus aureus [12]) | MIC (Staphylococcus aureus [13]) | MIC (Staphylococcus aureus [14]) | MIC [15] | MIC (Staphylococcus aureus [16]) | MIC (Staphylococcus aureus [17]) | MIC [18] | MIC (Staphylococcus aureus [19])
1 | COc1ccc2c(c[n+]3c4c2ccc2c5c(cc(c24)CC3)OCO5)c1NC(=O)C12CC3CC(CC(C3)C1)C2.[Cl-] | > 64 µg/mL | > 64 µg/mL | > 64 µg/mL | > 64 µg/mL | > 64 µg/mL | > 64 µg/mL | > 64 µg/mL | > 64 µg/mL | > 64 µg/mL | > 64 µg/mL | > 64 µg/mL | > 64 µg/mL | > 64 µg/mL | > 64 µg/mL | > 64 µg/mL | > 64 µg/mL | > 64 µg/mL | > 64 µg/mL | > 64 µg/mL | > 64 µg/mL
2 | COc1ccc2c(c[n+]3c4c2ccc2c5c(cc(c24)CC3)OCO5)c1OCC(=O)c1ccccc1.[Br-] | 32 µg/mL | 32 µg/mL | 32 µg/mL | 32 µg/mL | 16 µg/mL | 16 µg/mL | 32 µg/mL | 16 µg/mL | 16 µg/mL | > 64 µg/mL | 16 µg/mL | 16 µg/mL | 16 µg/mL | 16 µg/mL | > 64 µg/mL | 8 µg/mL | 32 µg/mL | 32 µg/mL | 64 µg/mL | 16 µg/mL
3 | COc1ccc2c(c[n+]3c4c2ccc2c5c(cc(c24)CC3)OCO5)c1NC(=O)c1cc(C)n(C)n1.[Cl-] | 16 µg/mL | 16 µg/mL | > 64 µg/mL | 8 µg/mL | > 64 µg/mL | 16 µg/mL | 32 µg/mL | 32 µg/mL | 64 µg/mL | 4 µg/mL | 8 µg/mL | 16 µg/mL | 16 µg/mL | 8 µg/mL | > 64 µg/mL | 32 µg/mL | 16 µg/mL | 16 µg/mL | > 64 µg/mL | 32 µg/mL
4 | COc1ccc2c(c[n+]3c4c2ccc2c5c(cc(c24)CC3)OCO5)c1OCC(=O)C(C)(C)C.[Br-] | 32 µg/mL | 32 µg/mL | 16 µg/mL | 32 µg/mL | 32 µg/mL | 32 µg/mL | 32 µg/mL | 64 µg/mL | 32 µg/mL | > 64 µg/mL | 32 µg/mL | 32 µg/mL | 32 µg/mL | 32 µg/mL | > 64 µg/mL | 32 µg/mL | 32 µg/mL | 64 µg/mL | 32 µg/mL | 32 µg/mL
5 | COc1ccc2c(c[n+]3c4c2ccc2c5c(cc(c24)CC3)OCO5)c1OCC(=O)c1ccccc1OC(F)(F)F.[Br-] | 4 µg/mL | 32 µg/mL | 4 µg/mL | 8 µg/mL | 4 µg/mL | 8 µg/mL | 8 µg/mL | 8 µg/mL | 8 µg/mL | > 64 µg/mL | 8 µg/mL | 8 µg/mL | 8 µg/mL | 8 µg/mL | > 64 µg/mL | 4 µg/mL | 4 µg/mL | 16 µg/mL | 16 µg/mL | 16 µg/mL
6 | COc1ccc2c(c[n+]3c4c2ccc2c5c(cc(c24)CC3)OCO5)c1NCc1ccccc1.[Cl-] | 64 µg/mL | 64 µg/mL | 8 µg/mL | 64 µg/mL | 8 µg/mL | 64 µg/mL | 64 µg/mL | 64 µg/mL | 64 µg/mL | > 64 µg/mL | 64 µg/mL | 64 µg/mL | 64 µg/mL | 64 µg/mL | 32 µg/mL | 8 µg/mL | 64 µg/mL | 64 µg/mL | 64 µg/mL | 64 µg/mL
7 | COc1ccc2c(c[n+]3c4c2ccc2c5c(cc(c24)CC3)OCO5)c1O.[Cl-] | 0.5 µg/mL | 0.5 µg/mL | 0.5 µg/mL | 0.25 µg/mL | > 64 µg/mL | 0.5 µg/mL | 0.25 µg/mL | 0.5 µg/mL | 0.25 µg/mL | 0.25 µg/mL | 0.5 µg/mL | 0.25 µg/mL | 0.25 µg/mL | 0.25 µg/mL | 0.5 µg/mL | 0.5 µg/mL | 1 µg/mL | 4 µg/mL | 0.5 µg/mL | 0.25 µg/mL
8 | CCC(=O)COc1c(OC)ccc2c1c[n+]1c3c2ccc2c4c(cc(c23)CC1)OCO4.[Br-] | > 64 µg/mL | > 64 µg/mL | > 64 µg/mL | > 64 µg/mL | > 64 µg/mL | > 64 µg/mL | > 64 µg/mL | > 64 µg/mL | > 64 µg/mL | > 64 µg/mL | > 64 µg/mL | > 64 µg/mL | > 64 µg/mL | > 64 µg/mL | > 64 µg/mL | > 64 µg/mL | > 64 µg/mL | > 64 µg/mL | > 64 µg/mL | > 64 µg/mL
9 | COc1ccc(CNc2c(OC)ccc3c2c[n+]2c4c3ccc3c5c(cc(c34)CC2)OCO5)cc1.[Cl-] |  |  | 8 µg/mL |  | 16 µg/mL |  |  |  |  | > 64 µg/mL |  |  |  |  | 16 µg/mL | 8 µg/mL |  |  | 64 µg/mL | 
10 | COc1ccc2c(c[n+]3c4c2ccc2c5c(cc(c24)CC3)OCO5)c1OCC(=O)C1CC1.[Br-] | > 64 µg/mL | > 64 µg/mL | > 64 µg/mL | > 64 µg/mL | > 64 µg/mL | > 64 µg/mL | > 64 µg/mL | > 64 µg/mL | > 64 µg/mL | > 64 µg/mL | > 64 µg/mL | > 64 µg/mL | > 64 µg/mL | > 64 µg/mL | > 64 µg/mL | > 64 µg/mL | > 64 µg/mL | > 64 µg/mL | > 64 µg/mL | > 64 µg/mL
11 | COc1ccc2c(c[n+]3c4c2ccc2c5c(cc(c24)CC3)OCO5)c1OCC(=O)c1cccc(OC(F)(F)F)c1.[Br-] | 16 µg/mL | 64 µg/mL | 32 µg/mL | 16 µg/mL | 16 µg/mL | 16 µg/mL | 16 µg/mL | 8 µg/mL | 16 µg/mL | > 64 µg/mL | 16 µg/mL | 16 µg/mL | 32 µg/mL | 16 µg/mL | > 64 µg/mL | 16 µg/mL | 32 µg/mL | 16 µg/mL | 32 µg/mL | 16 µg/mL
12 | COc1ccc2c(c[n+]3c4c2ccc2c5c(cc(c24)CC3)OCO5)c1OCC(=O)c1ccc(F)cc1.[Br-] | 16 µg/mL | 64 µg/mL | 32 µg/mL | 16 µg/mL | 32 µg/mL | 8 µg/mL | 16 µg/mL | 8 µg/mL | 8 µg/mL | > 64 µg/mL | 8 µg/mL | 16 µg/mL | 64 µg/mL | 8 µg/mL | > 64 µg/mL | 8 µg/mL | 8 µg/mL | 8 µg/mL | 8 µg/mL | 8 µg/mL
13 | COc1ccc2c(c[n+]3c4c2ccc2c5c(cc(c24)CC3)OCO5)c1NC(=O)c1c(C)noc1C.[Cl-] | > 64 µg/mL | > 64 µg/mL | > 64 µg/mL | > 64 µg/mL | > 64 µg/mL | > 64 µg/mL | > 64 µg/mL | > 64 µg/mL | > 64 µg/mL | > 64 µg/mL | > 64 µg/mL | > 64 µg/mL | > 64 µg/mL | > 64 µg/mL | > 64 µg/mL | > 64 µg/mL | > 64 µg/mL | > 64 µg/mL | > 64 µg/mL | > 64 µg/mL
14 | COc1ccc2c(c[n+]3c4c2ccc2c5c(cc(c24)CC3)OCO5)c1NC(=O)CC1CCCC1.[Cl-] | 8 µg/mL | 4 µg/mL | 8 µg/mL | 8 µg/mL | 32 µg/mL | 8 µg/mL | 8 µg/mL | 8 µg/mL | 8 µg/mL | 4 µg/mL | 8 µg/mL | 8 µg/mL | 8 µg/mL | 8 µg/mL | 64 µg/mL | 8 µg/mL | 16 µg/mL | 8 µg/mL | 8 µg/mL | 8 µg/mL
